Assay outcomes from PubChem.
NR2E3 ag-1: human photoreceptor-specific nuclear receptor agonism; CHO-S Gal4-NCOR/VP16-NR2E3 two-hybrid, luciferase; AID 602229; 0.35% of 360,000 active; inhibition of corepressor binding, % at 3.98 µM; Q9Y5X4;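 active means inhibition above the mean of all tested compounds plus 3 SD, cut at about 70% in these data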;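 further: 0% = DMSO with NR2E3 transfected cells and 100% = cells lacking NR2E3 construct; higher means lower luciferase signal from less NR2E3 corepressor binding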
NR2E3 ag-2: agonists of human nuclear receptor NR2E3; GST-NR2E3/biotin-RetCOR TR-FRET, 1536-well; inhibition of corepressor binding, % at 4.78 µM; 0.12% of 320,000 active;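 active means percent inhibition above the cutoff of mean plus 3 SD of all tested compounds, set per screening campaign, cut at about 20% in these data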;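 further: 0% = DMSO wells and 100% = biotin wells as full block of FRET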
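Material: NR2E3–RetCOR corepressor complex | Quantity: 1.35 nM GST-tagged NR2E3 final | Schedule: 5 h at 4 °C | Replication: Singlicate compound wells | Reagent: RetCOR corepressor, biotinylated, 7 nM | Controls: Biotin wells as high control, 0.6% DMSO wells as low control | Signal: TR-FRET, Eu(K)-anti-GST donor, streptavidin-D2 acceptor, ex 340, em 617/671 nm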
GASC-1 inh: inhibitors of human GASC-1 (JMJD2C) demethylase. Q9H3R0. 0.069% of 330,000 active. GST-JMJD2C(1-420) H3K9me3 demethylation, DELFIA europium. AID 2099. inhibition, % at 2.35 µM;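 active means more than half of a compound's replicate wells show inhibition beyond 50%, single wells judged on their own value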;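 further: signal counts dimethyl H3K9 product captured on neutravidin plate; 0% = median of DMSO wells and 100% = 0.3 times that DMSO median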
ADAM10 inh: ADAM10 inhibition, QFRET primary screen | 0.62% of 370,000 active | inhibition, % at 7 µM | recombinant ADAM10, EDANS/DABCYL FRET peptide cleavage, 3 h;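 active means inhibition above a per-campaign cutoff equal to the mean of compounds falling between control-based bounds plus 3 SD, cut at about 20% in these data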;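 further: 0% = DMSO wells while the 100% control is not disclosed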
KLK7 zymogen act: proKLK7 (human) activation, primary screen; P49862; purified proKLK7, EDANS-DABCYL substrate fluorescence; 100% is mature enzyme control, 0% vehicle; activation, % at 7 µM; 0.9% of 370,000 active; AID 652039;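 active means activation above the mean of all tested compounds plus 3 SD, computed per campaign excluding outliers beyond control limits, cut at about 13% in these data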
ADAM17 inh: ADAM17 inhibition, QFRET primary screen | recombinant ADAM17, EDANS/DABCYL FRET peptide cleavage | inhibition, % at 6.95 µM | 0.83% of 370,000 active;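 active means inhibition above the mean of compounds lying between control limits plus 3 SD, set per campaign, cut at about 8.5% in these data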;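 further: 0% = DMSO-only wells as the low control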
Target sequence (P78536 215-824 limits assumed): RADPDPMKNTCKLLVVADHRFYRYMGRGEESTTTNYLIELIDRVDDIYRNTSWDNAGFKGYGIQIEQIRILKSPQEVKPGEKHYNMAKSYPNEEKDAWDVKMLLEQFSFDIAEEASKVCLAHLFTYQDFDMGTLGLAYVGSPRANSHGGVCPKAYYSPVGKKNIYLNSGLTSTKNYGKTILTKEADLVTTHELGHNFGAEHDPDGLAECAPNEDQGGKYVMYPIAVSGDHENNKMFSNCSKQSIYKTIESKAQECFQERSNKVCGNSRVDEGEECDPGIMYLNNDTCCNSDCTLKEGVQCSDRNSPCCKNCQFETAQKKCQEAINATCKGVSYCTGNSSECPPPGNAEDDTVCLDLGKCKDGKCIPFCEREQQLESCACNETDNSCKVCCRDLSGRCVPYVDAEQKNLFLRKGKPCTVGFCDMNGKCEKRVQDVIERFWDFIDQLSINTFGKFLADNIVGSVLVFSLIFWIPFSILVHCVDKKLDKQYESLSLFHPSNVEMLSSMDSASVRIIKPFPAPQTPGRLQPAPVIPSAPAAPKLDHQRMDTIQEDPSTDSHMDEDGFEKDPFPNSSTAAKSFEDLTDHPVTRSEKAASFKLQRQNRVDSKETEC
ADAM10 confirm: confirmation of inhibitors of human ADAM10; ADAM10 QFRET peptide cleavage, EDANS fluorescence; 1% of 2,100 active; inhibition, % at 6.95 µM; shares compounds with ADAM10 inh;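 active means inhibition above about 20% chosen separately for each screening run, limit read from the data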;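 further: 0% = DMSO wells and 100% = marimastat wells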
ADAM17 ctr: counter-screen for ADAM10 exosite inhibitors: inhibitors of human ADAM17 | inhibition, % at 6.95 µM | shares compounds with ADAM10 inh | 0.5% of 2,100 active | ADAM17 QFRET peptide cleavage, EDANS fluorescence;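 active means mean triplicate inhibition above the solvent-only control wells' mean plus 3 SD, cut at about 12% in these data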;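 further: 0% = DMSO wells and 100% = marimastat wells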
ADAM10 counter: inhibits human ADAM10 in ADAM17 exosite counter-screen | recombinant ADAM10, EDANS/DABCYL FRET peptide cleavage, 3 h | inhibition, % at 6.95 µM | shares compounds with ADAM17 inh | 47% of 2,900 active;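 active means mean inhibition over the triplicate runs exceeds the activity threshold set in the earlier primary screen, cut at about 20% in these data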;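 further: 0% = DMSO wells and 100% = marimastat wells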
ADAM17 confirm: human ADAM17 inhibition, confirmation; 65% of 2,900 active; AID 743257; shares compounds with ADAM17 inh; inhibition, % at 6.95 µM; recombinant ADAM17, EDANS/DABCYL QFRET peptide cleavage;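 active means mean inhibition across replicates above the hit cutoff set in the primary screen, cut at about 8.5% in these data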;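 further: 0% = DMSO wells and 100% = marimastat wells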
* = called active by the depositor; . = no result given. Sampled rows, rich in hits. Any-hit rate of the full collection: about 2.5%.

SMILES | NR2E3 ag-1 | NR2E3 ag-2 | GASC-1 inh | ADAM10 inh | KLK7 zymogen act | ADAM17 inh | ADAM10 confirm | ADAM17 ctr | ADAM10 counter | ADAM17 confirm
CC(C)(C)OC(=O)NCCCC[C@H](NC(=O)c1nc[nH]c1C(=O)NCc1ccc(CNC(=O)OC(C)(C)C)cc1)C(=O)OC(C)(C)C | -11 | 3 | 5 | 20* | 0 | 13* | 9 | 3 | 29* | 15*
O=C(CN(c1cccc(Br)c1)S(=O)(=O)c1ccccc1)N/N=C/c1cc([N+](=O)[O-])ccc1O | 20 | -4 | 6 | 27* | 1 | 16* | 3 | 1 | 28* | 17*
CCc1ccc(NC(=O)C2CCN(S(=O)(=O)c3ccc4c(c3)NC(=O)C(C)S4)CC2)cc1 (stereo not drawn) | 12 | 0 | -5 | 26* | 0 | 14* | 1 | 0 | 21* | 11*
NC(CCc1ccccc1)c1csc(NC(=O)Nc2ccccc2Oc2ccccc2)n1 (stereo not drawn) | -11 | . | . | 29* | 0 | 14* | 7 | 3 | 23* | 13*
COC(=O)C1=C(C)N(Cc2cccc(C(F)(F)F)c2)C(=NCc2ccccc2C(F)(F)F)NC1c1cccc(C(F)(F)F)c1 (stereo not drawn) | . | . | . | -1 | 0 | -1 | . | . | . | .
O=C(CCc1c[nH]c2ccccc12)OCc1cccc([N+](=O)[O-])c1 | -8 | 2 | -10 | 14 | 1 | 0 | . | . | . | .
COCCN=c1scc(-c2cc(OC)ccc2OC)n1/N=C/c1c[nH]c2ccccc12 | 12 | 0 | -3 | 20* | 1 | 11* | 17 | 7 | 16 | 12*
O=S1(=O)CC(N2CCC(c3ccccc3)CC2)CN1Cc1ccc(F)cc1 (stereo not drawn) | 16 | . | . | -6 | 0 | -4 | . | . | . | .
CCCn1c(N)c(N(CCOC)C(=O)CSCC(=O)Nc2ccc(OC)cc2)c(=O)[nH]c1=O | -6 | -3 | -1 | -8 | 0 | -8 | . | . | . | .
C[C@@H](NC(=O)c1nc[nH]c1C(=O)NCc1ccc(CNC(=O)OC(C)(C)C)cc1)c1ccccc1 | -4 | 2 | -11 | 45* | -1 | 17* | 4 | 1 | 22* | 16*
CC(C)C[C@H](NC(=O)c1nc[nH]c1C(=O)NCc1ccc(CNC(=O)OC(C)(C)C)cc1)C(=O)OC(C)(C)C | -11 | -1 | -2 | 24* | 1 | 16* | 8 | 2 | 52* | 25*
Cc1ccc(S(=O)(=O)CNC(=S)c2cccc(C)c2)cc1 | 2 | 3 | 7 | 10 | 1 | 2 | . | . | . | .
O=S(=O)(c1cccc(C(F)(F)F)c1)N1CCN(C(=S)NCc2ccco2)CC1 | -13 | 0 | 3 | -3 | 0 | 2 | . | . | . | .
C#CCN(C[C@@H]1[C@@H](OC(=O)NCc2ccccc2F)[C@@H](OC(=O)NCc2ccccc2F)Cn2c(=O)ccc(=O)n21)S(=O)(=O)c1ccc(C)cc1 | 43 | . | . | 24* | 0 | 9.4* | 6 | 1 | 22* | 12*
Cc1ccc(C(=O)Nc2cccc([N+](=O)[O-])c2)cc1S(=O)(=O)Nc1ccc(NC(=O)c2ccccc2)cc1 | -2 | -1 | -5 | 37* | 0 | 15* | 6 | 1 | 35* | 23*
CCN(Cc1ccccc1)C(c1ccccn1)c1nnnn1C1CCCCC1 (stereo not drawn) | 12 | 0 | -4 | 4 | 0 | -2 | . | . | . | .
O=C(Nc1cc(C(F)(F)F)ccc1N1CCOCC1)c1ccccc1 | -18 | 3 | 0 | 5 | 0 | -3 | . | . | . | .
COc1cc(O)c(CC=C(C)C)c(O)c1C(=O)CCc1ccc(O)cc1 | -21 | 0 | 31 | 24* | 1 | 12* | 10 | 2 | 52* | 26*
Cc1ccccc1-n1c(SCC(=O)N/N=C/C=C/c2ccccc2[N+](=O)[O-])nc2ccccc2c1=O | -14 | 2 | -9 | 23* | 0 | 10.0* | 5 | 1 | 18 | 12*
N#CCCn1cc(C=O)c(-c2cccs2)n1 | -26 | 6 | -17 | -14 | 0 | -8 | . | . | . | .
COc1ccc(CNC(=O)CN(Cc2ccc(Cl)cc2)S(=O)(=O)c2ccccc2)cc1 | 15 | -2 | -16 | 24* | 0 | 18* | 1 | 0 | 19 | 14*
CCN(CC)c1ccc(NC(=O)COC(=O)C2CCN(c3ccc(C(F)(F)F)cn3)CC2)cc1 | -14 | . | . | -4 | 0 | 1 | . | . | . | .
Cc1ccc(S(=O)(=O)N(Cc2ccc(Cl)cc2)c2ccccc2C(=O)NCc2ccco2)cc1 | 5 | -3 | -1 | 22* | 0 | 11* | 6 | 2 | 19 | 12*
COc1ccc(S(=O)(=O)N(C)Cc2cccs2)cc1Br | 0 | -1 | -24 | 13 | 0 | 4 | . | . | . | .
Cc1ccc(-c2onc3ccc(C4OCCO4)cc23)cc1 | -164 | 2 | 12 | -39 | -6 | -10 | . | . | . | .
Cc1cc(C(=O)Nc2ccccc2)c(C)o1 | -9 | 5 | -7 | -8 | 1 | -4 | . | . | . | .
CN(C)c1ccc(CN(CC2CCCO2)C(=O)c2cc3ccccc3o2)cc1 (stereo not drawn) | -14 | . | . | 4 | -1 | 1 | . | . | . | .
Cc1ccc(NC(=O)c2cccs2)cc1S(=O)(=O)Nc1cccc(Cl)c1 | 11 | -2 | -8 | 37* | 1 | 20* | 2 | 2 | 11 | 6
COc1ccc(CNC(=O)CN(Cc2ccccc2)S(=O)(=O)c2ccc(Cl)cc2)cc1 | 11 | -1 | 0 | 29* | 0 | 21* | 4 | 1 | 13 | 10*
COc1ccc(S(=O)(=O)N(CC(=O)Nc2ccc(S(=O)(=O)N3CCOCC3)cc2)Cc2ccc(F)cc2)cc1 | -13 | 4 | 3 | 32* | -1 | 9.4* | 7 | 2 | 41* | 16*
